# Measurements from ChEMBL document CHEMBL1137387, “Structural determinants of opioid activity in derivatives of 14-aminomorphinones: effects of changes to the chain linking of the C14-amino group to the aryl ring” (J Med Chem, 2006).
# Active and inactive are the calls of the source. The calls are words filed in the database; no cut-off is given here.
# Legend:
# [1] = molecular target: T1, Mu-type opioid receptor (Homo sapiens, UniProt P35372); experiment: Activity at human recombinant mu opioid receptor expressed in CHO cells assessed as stimulation of [35S]GTP-gamma-S binding relative to DAMGO; type: functional, cell-based
# In short: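 Membranes of CHO cells transfected with recombinant human MOR were assayed for stimulation of [35S]GTPγS binding. Efficacy is expressed against the standard DAMGO. Values are means of five or six experiments.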
# [2] = molecular target: T2, Delta-type opioid receptor (Homo sapiens, UniProt P41143); experiment: Activity at human recombinant delta opioid receptor expressed in CHO cells assessed as stimulation of [35S]GTP-gamma-S binding; type: functional, cell-based
# [3] = molecular target: T1, Mu-type opioid receptor; experiment: Displacement of [3H]DAMGO from human recombinant mu opioid receptor expressed in CHO cells; type: cell-based
# In short: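 Competition binding used membranes of CHO cells transfected with recombinant human MOR, with [3H]DAMGO as the selective radioligand. Affinity is reported as Ki (nM).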
# [4] = molecular target: T3, Kappa-type opioid receptor (Homo sapiens, UniProt P41145); experiment: Displacement of [3H]U-69593 from human recombinant kappa opioid receptor expressed in CHO cells; type: cell-based
# [5] = molecular target: T2, Delta-type opioid receptor; experiment: Displacement of [3H]Cl-DPDPE from human recombinant delta opioid receptor expressed in CHO cells; type: cell-based
# [6] = test system: Mus musculus; experiment: Agonist activity in mouse tail withdrawal assay at 1 mg/kg relative to morphine; type: functional
# In short: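 Antinociception in mice was measured as tail withdrawal from 50 °C water, with a test dose of 1 mg/kg compared against morphine. In a separate arm, the morphine antinociceptive dose–effect curve was determined after 24 h pretreatment to probe delayed MOR antagonism.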
# [7] = molecular target: T1, Mu-type opioid receptor; experiment: Displacement of [3H]diprenorphine from human mu opioid receptor expressed in C6 cells; type: cell-based
# [8] = molecular target: T3, Kappa-type opioid receptor; experiment: Displacement of [3H]diprenorphine from human recombinant kappa opioid receptor expressed in C6 cells; type: cell-based
# [9] = molecular target: T2, Delta-type opioid receptor; experiment: Displacement of [3H]diprenorphine from human recombinant delta opioid receptor expressed in C6 cells; type: cell-based
# [10] = organism: Cavia porcellus; experiment: Selectivity for guinea pig mu opioid receptor over delta opioid receptor
# [11] = molecular target: Opioid receptor (mu and kappa) (Cavia porcellus) (UniProt P41144+P97266); experiment: Selectivity for guinea pig mu opioid receptor over kappa opioid receptor; type: protein assay
# [12] = molecular target: Mu-type opioid receptor (Cavia porcellus, UniProt P97266); experiment: Displacement of [3H]DAMGO from mu opioid receptor in guinea pig brain homogenate; type: tissue-based
# [13] = molecular target: Kappa-type opioid receptor (Cavia porcellus, UniProt P41144); experiment: Displacement of [3H]U-69593 from kappa opioid receptor in guinea pig brain homogenate; type: tissue-based
# [14] = molecular target: T1, Mu-type opioid receptor; experiment: Inhibition of DAMGO-stimulated [35S]GTP-gamma-S binding to mu opioid receptor expressed in C6 cells at 100 nM; type: functional, cell-based
# In short: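 C6 membranes expressing MOR were preincubated with ligand (100 nM) or vehicle in Tris-HCl buffer for 1 h at 25 °C. They were then centrifuged, resuspended, held at 37 °C to dissociate weakly bound ligand, recentrifuged and washed twice more. Washed membranes (15 µg) were incubated 1 h at 25 °C with increasing DAMGO and buffered [35S]GTPγS, giving DAMGO concentration–effect curves.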
# Opioid receptor (mu and kappa) (Cavia porcellus), sequence (P41144 whole entry, looked up): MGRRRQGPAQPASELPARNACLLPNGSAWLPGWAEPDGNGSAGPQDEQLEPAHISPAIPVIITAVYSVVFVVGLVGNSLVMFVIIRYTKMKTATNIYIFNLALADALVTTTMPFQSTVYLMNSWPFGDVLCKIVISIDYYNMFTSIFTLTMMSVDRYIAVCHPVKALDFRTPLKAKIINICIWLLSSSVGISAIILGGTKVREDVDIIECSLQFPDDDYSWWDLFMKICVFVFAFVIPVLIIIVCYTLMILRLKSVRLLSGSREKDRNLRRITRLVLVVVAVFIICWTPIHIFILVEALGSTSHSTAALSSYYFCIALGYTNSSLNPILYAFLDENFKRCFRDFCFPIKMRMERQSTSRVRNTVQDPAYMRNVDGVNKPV
# Opioid receptor (mu and kappa) (Cavia porcellus), sequence (P97266 whole entry, looked up): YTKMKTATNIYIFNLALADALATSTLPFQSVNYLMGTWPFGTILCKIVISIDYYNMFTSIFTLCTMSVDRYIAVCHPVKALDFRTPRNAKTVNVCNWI
# Kappa-type opioid receptor (Cavia porcellus, UniProt P41144), sequence (P41144 whole entry): as the sequence (P41144 whole entry, looked up) above
# T3 sequence (P41145 whole entry): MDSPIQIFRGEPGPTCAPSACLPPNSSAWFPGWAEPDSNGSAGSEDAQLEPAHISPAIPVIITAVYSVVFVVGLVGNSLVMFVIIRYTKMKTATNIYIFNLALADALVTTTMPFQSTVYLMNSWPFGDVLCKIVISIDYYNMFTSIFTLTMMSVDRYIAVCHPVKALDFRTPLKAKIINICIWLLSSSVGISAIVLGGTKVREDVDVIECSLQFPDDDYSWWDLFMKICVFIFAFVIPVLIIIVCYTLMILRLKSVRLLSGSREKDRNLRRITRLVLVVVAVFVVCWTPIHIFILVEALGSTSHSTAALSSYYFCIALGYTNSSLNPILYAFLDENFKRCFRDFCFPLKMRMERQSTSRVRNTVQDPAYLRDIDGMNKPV
# Mu-type opioid receptor (Cavia porcellus, UniProt P97266), sequence (P97266 whole entry): as the sequence (P97266 whole entry, looked up) above
# T2 sequence (P41143 whole entry): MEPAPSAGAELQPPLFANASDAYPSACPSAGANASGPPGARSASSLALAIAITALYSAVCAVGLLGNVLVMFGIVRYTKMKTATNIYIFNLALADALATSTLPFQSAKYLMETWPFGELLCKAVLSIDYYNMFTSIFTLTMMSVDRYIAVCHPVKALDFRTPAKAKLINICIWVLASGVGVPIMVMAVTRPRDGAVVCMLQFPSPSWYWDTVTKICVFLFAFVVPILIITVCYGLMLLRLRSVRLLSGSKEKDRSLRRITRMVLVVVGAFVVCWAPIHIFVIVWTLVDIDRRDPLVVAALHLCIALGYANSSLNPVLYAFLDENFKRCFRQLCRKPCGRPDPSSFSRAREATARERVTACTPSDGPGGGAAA
# T1 sequence (P35372 whole entry): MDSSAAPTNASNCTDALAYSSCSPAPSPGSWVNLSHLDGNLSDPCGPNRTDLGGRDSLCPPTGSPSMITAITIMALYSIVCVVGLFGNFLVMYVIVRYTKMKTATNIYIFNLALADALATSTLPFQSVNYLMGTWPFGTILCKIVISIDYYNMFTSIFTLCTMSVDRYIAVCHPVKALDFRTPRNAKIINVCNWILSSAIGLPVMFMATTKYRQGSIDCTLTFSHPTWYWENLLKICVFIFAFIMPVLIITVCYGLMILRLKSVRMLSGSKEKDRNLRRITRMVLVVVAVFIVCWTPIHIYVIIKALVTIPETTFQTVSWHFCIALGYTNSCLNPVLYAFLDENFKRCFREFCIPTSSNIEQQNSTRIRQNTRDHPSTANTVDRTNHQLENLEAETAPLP
Compound,Activity ([1]; filed as antagonist),IC50 [2],Ki [3],Ki [4],Ki [5],also measured
O=C(CCCc1ccc(Cl)cc1)N[C@@]12CCC(=O)[C@@H]3Oc4c(O)ccc5c4[C@@]31CCN(CC1CC1)[C@@H]2C5,Antagonist,1.37 nM,1.34 nM,2.95 nM,3.85 nM,–
O=C1CC[C@@]2(NC/C=C/Cc3ccc(Cl)cc3)[C@H]3Cc4ccc(O)c5c4[C@@]2(CCN3CC2CC2)[C@H]1O5,Antagonist,3.35 nM,1.89 nM,3.72 nM,6.65 nM,–
O=C(Cc1ccc(Cl)cc1)N[C@@]12CCC(=O)[C@@H]3Oc4c(O)ccc5c4[C@@]31CCN(CC1CC1)[C@@H]2C5,–,2.41 nM,0.73 nM,1 nM,1.51 nM,Efficacy [1]: 29%; Activity ([1]; filed as partial agonist): Partial agonist; Activity [6]: 10
COc1ccc2c3c1O[C@H]1C(=O)CC[C@@]4(NC(=O)CCCc5ccc(Cl)cc5)[C@@H](C2)N(CC2CC2)CC[C@]314,Antagonist,79.9 nM,3.88 nM,7.51 nM,89.4 nM,–
COc1ccc2c3c1O[C@H]1C(=O)CC[C@@]4(O)[C@@H](C2)N(CC2CC2)CC[C@]314,Antagonist,1000 nM,85.6 nM,128 nM,272 nM,–
COc1ccc2c3c1O[C@H]1C(=O)CC[C@@]4(NC(=O)/C=C/c5ccc(Cl)cc5)[C@@H](C2)N(CC2CC2)CC[C@]314,Antagonist,7.16 nM,–,–,–,–
COc1ccc2c3c1O[C@H]1C(=O)CC[C@@]4(NC(=O)C/C=C/c5ccc(Cl)cc5)[C@@H](C2)N(CC2CC2)CC[C@]314,Antagonist,118 nM,8.19 nM,21.5 nM,104 nM,–
COc1ccc2c3c1O[C@H]1C(=O)CC[C@@]4(NC/C=C/Cc5ccc(Cl)cc5)[C@@H](C2)N(CC2CC2)CC[C@]314,Antagonist,96.8 nM,6.76 nM,25.9 nM,94.9 nM,–
COc1ccc2c3c1O[C@H]1C(=O)CC[C@@]4(NCCCCc5ccc(Cl)cc5)[C@@H](C2)N(CC2CC2)CC[C@]314,Antagonist,61.1 nM,2.23 nM,41.5 nM,55.9 nM,–
O=C1CC[C@@]2(NCCCCc3ccc(Cl)cc3)[C@H]3Cc4ccc(O)c5c4[C@@]2(CCN3CC2CC2)[C@H]1O5,Antagonist,0.67 nM,0.96 nM,5.27 nM,2.18 nM,–
O=C1CC[C@@]2(NC/C=C/c3ccc(Cl)cc3)[C@H]3Cc4ccc(O)c5c4[C@@]2(CCN3CC2CC2)[C@H]1O5,–,–,–,–,–,Ki [7]: 0.32 nM; Ki [8]: 0.91 nM; Ki [9]: 0.63 nM
COc1ccc2c3c1O[C@H]1C(=O)CC[C@@]4(NCCCc5ccc(Cl)cc5)[C@@H](C2)N(CC2CC2)CC[C@]314,Antagonist,1.66 nM,–,–,–,Ratio Ki [10]: 53; Ratio Ki [11]: 133; Ki [12]: 0.59 nM; Ki [13]: 78.6 nM
COc1ccc2c3c1O[C@H]1C(=O)CC[C@@]4(NC(=O)CCc5ccc(Cl)cc5)[C@@H](C2)N(CC2CC2)CC[C@]314,Antagonist,0.76 nM,–,–,–,Ratio Ki [10]: 21.2; Ratio Ki [11]: 27.1; Ki [12]: 0.24 nM; Ki [13]: 6.5 nM
O=C1CC[C@@]2(NCC/C=C/c3ccc(Cl)cc3)[C@H]3Cc4ccc(O)c5c4[C@@]2(CCN3CC2CC2)[C@H]1O5,Antagonist,1.17 nM,1 nM,3.69 nM,2.1 nM,–
COc1ccc2c3c1O[C@H]1C(=O)CC[C@@]4(NC(=O)Cc5ccc(Cl)cc5)[C@@H](C2)N(CC2CC2)CC[C@]314,–,88.7 nM,2.64 nM,2.59 nM,51.9 nM,Efficacy [1]: 39%; Activity ([1]; filed as partial agonist): Partial agonist
O=C(CCc1ccc(Cl)cc1)N[C@@]12CCC(=O)[C@@H]3Oc4c(O)ccc5c4[C@@]31CCN(CC1CC1)[C@@H]2C5,Antagonist,0.03 nM,–,–,–,Ratio Ki [10]: 15; Ratio Ki [11]: 16.2; Ki [12]: 0.04 nM; Ki [13]: 0.65 nM
O=C1CC[C@@]2(NCCc3ccc(Cl)cc3)[C@H]3Cc4ccc(O)c5c4[C@@]2(CCN3CC2CC2)[C@H]1O5,–,1.59 nM,0.86 nM,1.53 nM,1.91 nM,Efficacy [1]: 34%; Activity ([1]; filed as partial agonist): Partial agonist
COc1ccc2c3c1O[C@H]1C(=O)CC[C@@]4(NC/C=C/c5ccc(Cl)cc5)[C@@H](C2)N(CC2CC2)CC[C@]314,–,–,–,–,–,Ratio Ki [10]: 63.6; Ratio Ki [11]: 76.6; Ki [12]: 0.7 nM; Ki [13]: 53.6 nM
O=C(C/C=C/c1ccc(Cl)cc1)N[C@@]12CCC(=O)[C@@H]3Oc4c(O)ccc5c4[C@@]31CCN(CC1CC1)[C@@H]2C5,Antagonist,1.7 nM,1.87 nM,4.94 nM,3.25 nM,–
COc1ccc2c3c1O[C@H]1C(=O)CC[C@@]4(NCC/C=C/c5ccc(Cl)cc5)[C@@H](C2)N(CC2CC2)CC[C@]314,Antagonist,148 nM,1.15 nM,33.5 nM,24.8 nM,–
O=C(/C=C/c1ccc(Cl)cc1)N[C@@]12CCC(=O)[C@@H]3Oc4c(O)ccc5c4[C@@]31CCN(CC1CC1)[C@@H]2C5 [CLOCINNAMOX],Antagonist,0.19 nM,–,–,–,Activity [14]: Active
COc1ccc2c3c1O[C@H]1C(=O)CC[C@@]4(NCCc5ccc(Cl)cc5)[C@@H](C2)N(CC2CC2)CC[C@]314,–,63 nM,1.33 nM,13.1 nM,33.8 nM,Efficacy [1]: 39%; Activity ([1]; filed as partial agonist): Partial agonist
COc1ccc2c3c1O[C@H]1C(=O)CC[C@@]4(NC(=O)/C=C/Cc5ccc(Cl)cc5)[C@@H](C2)N(CC2CC2)CC[C@]314,Antagonist,–,8.07 nM,25.2 nM,242 nM,–
O=C1CC[C@@]2(NCCCc3ccc(Cl)cc3)[C@H]3Cc4ccc(O)c5c4[C@@]2(CCN3CC2CC2)[C@H]1O5,Antagonist,0.02 nM,–,–,–,Ratio Ki [10]: 8.5; Ratio Ki [11]: 14.6; Ki [12]: 0.13 nM; Ki [13]: 1.9 nM
